# Only some compounds are listed: those with a hit (about 2.3% of all), similar ones and a draw of the others.
# OXTR agonist = human OXTR agonists, primary screen, fluorescence, CHO-OTR cells, Fluo-8 calcium. Fluo-8 calcium fluorescence; normalized: DMSO 0%, oxytocin 100%. activation, % at 3 µM. Oxytocin receptor (Homo sapiens), P30559. hit rate 0.32% among 320,000;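 active = activation above the mean of all tested compounds plus 3 SD, cutoff set per screening run, cut at about 20% in these data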;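 also: peak over basal fluorescence ratio from a 100 s FLIPR kinetic read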
# Target sequence (P30559 whole entry, looked up): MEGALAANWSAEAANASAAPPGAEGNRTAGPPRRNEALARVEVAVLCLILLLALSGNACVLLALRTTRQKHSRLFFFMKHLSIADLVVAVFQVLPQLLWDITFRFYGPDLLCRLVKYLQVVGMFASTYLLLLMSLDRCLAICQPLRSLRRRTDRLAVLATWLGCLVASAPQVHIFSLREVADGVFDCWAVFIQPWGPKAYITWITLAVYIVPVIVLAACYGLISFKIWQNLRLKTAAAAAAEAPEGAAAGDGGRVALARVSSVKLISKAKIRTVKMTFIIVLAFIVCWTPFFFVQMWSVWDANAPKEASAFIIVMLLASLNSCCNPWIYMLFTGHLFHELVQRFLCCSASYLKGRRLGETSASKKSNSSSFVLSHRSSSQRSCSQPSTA
# OXTR potentiator = human OXTR potentiators, primary screen, fluorescence, CHO-OTR cells, Fluo-8 calcium; Fluo-8 calcium fluorescence, potentiator mode; 0% = oxytocin EC15, 100% = EC100; activation, % at 3 µM; hit rate 0.061% among 320,000;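 active = activation above that plate's cutoff, the mean activation of tested compounds plus 3 SD, cut at about 6.6% in these data, passing the limit was not always enough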;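 also: 100% uses oxytocin at 75 nM as the full agonist control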
#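 Dosing: Single dose, 3.0 µM nominal final compound concentration | Material: Human OTR in CHO cells | Technique: Kinetic Fluo-8 calcium fluorescence | Benchmarks: EC15 oxytocin alone as 0%, 75 nM oxytocin as 100% | Probe or stimulus: Oxytocin at about EC15, sub-maximal agonist stimulus | Incubation: Compound 6 min at room temperature before oxytocin, 100 s read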
# TAAR1 ag = human TAAR1 agonists, primary screen, Fluo-8 calcium fluorescence, CHO RD-HGA16 cells. vehicle wells 0%, saturating PEA agonist 100%. activation, % at 3 µM. hit rate 0.99% among 360,000. Trace amine-associated receptor 1 (Homo sapiens), Q96RJ0;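 active = activation above the mean activation of all test compounds in the run plus 3 SD, cut at about 38% in these data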
# Target sequence (Q96RJ0 whole entry, looked up): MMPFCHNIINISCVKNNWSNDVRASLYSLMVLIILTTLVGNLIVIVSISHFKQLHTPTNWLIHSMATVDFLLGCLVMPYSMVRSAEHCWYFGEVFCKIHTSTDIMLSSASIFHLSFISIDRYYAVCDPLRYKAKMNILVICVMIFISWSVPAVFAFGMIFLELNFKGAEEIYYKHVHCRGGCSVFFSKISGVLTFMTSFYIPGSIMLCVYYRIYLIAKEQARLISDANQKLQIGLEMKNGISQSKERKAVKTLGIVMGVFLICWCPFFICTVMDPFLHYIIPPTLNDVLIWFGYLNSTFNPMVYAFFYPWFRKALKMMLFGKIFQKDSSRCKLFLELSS
#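 Test system: RD-HGA16 (CHO) cells co-expressing Gα16 and hTAAR1; dosing: one-point dosing at 3 µM (nominal); timing: 17-24 h seeding, 75 min 37 °C dye, 30 min RT; signal: kinetic Fluo-8 calcium fluorescence; read-out basis: % activation relative to PEA EC100 response; controls: DMSO and PEA EC100; replicates: n 1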
# TAAR1 antagonist = human TAAR1 antagonists, primary screen, Fluo-8 calcium fluorescence, CHO RD-HGA16 cells | Trace amine-associated receptor 1 (Homo sapiens), Q96RJ0 | antagonist | inhibition, % at 3 µM | hit rate 1.5% among 360,000 | AID 624466, 2012;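 active = inhibition above a per-plate cutoff, the mean inhibition of test compounds on that plate plus 3 SD, cut at about 49% in these data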;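 also: 0% = DMSO plus EC80 beta-PEA response and 100% = DMSO alone without agonist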
#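 Material: RD-HGA16 CHO cells with stable hTAAR1 and Gα16; Dosing: single nominal final test compound concentration of 3 µM; Schedule: seeding 17-24 h prior, 75-min 37 °C, 30-min RT dye loading; Detection: kinetic Fluo-8 calcium fluorescence measurement; Measure: % inhibition from peak post-agonist over basal fluorescence ratio; Benchmarks: vehicle and agonist controls.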
# V1aR counter = agonists of human V1a receptor, primary screen, counter-screen for OXTR agonist project, fluorescence, CHO-V1R cells. activation, % at 3 µM. hit rate 0.25% among 320,000. AID 2797, 2010. Fluo-8 calcium fluorescence, agonist mode; 0% DMSO, 100% 3 nM vasopressin;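 active = activation above the mean activation of all tested compounds plus 3 SD, per screening run, cut at about 20% in these data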;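 also: signal is peak over basal fluorescence ratio across a 100 second FLIPR read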
# TAAR1 ag confirm = human TAAR1 agonists, retest of hits, confirmation, Fluo-8 calcium fluorescence, CHO RD-HGA16 cells. shares compounds with TAAR1 ag. scaled: DMSO 0%, maximal phenethylamine 100%. activation, % at 3 µM. hit rate 82% among 2,400. AID 651783, 2012;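 active = activation above a cutoff set at the run's mean compound activation plus 3 SD, cut at about 39% in these data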
# Ga16 ag counter = nonselective calcium mobilization agonists, CHO-Ga16 cells, counter-screen for hTAAR1 agonist project, cell-based, fluorescence, CHO-Ga16 parental line | shares compounds with TAAR1 ag | Fluo-8 calcium fluorescence; normalized to maximal ATP response, DMSO zero | activation, % at 3 µM | hit rate 50% among 2,400 | AID 651787, 2012;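 active = activation above the run cutoff, the mean activation over all tested wells plus 3 SD, cut at about 12% in these data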;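 also: 0% = DMSO wells and 100% = maximal ATP response on the peak over basal ratio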
# TAAR1 desens = TAAR1 desensitization by agonist hits, confirmation, counter-screen for TAAR1 agonist project, cell-based, fluorescence, tachyphylaxis; shares compounds with TAAR1 ag; CHO RD-HGA16 hTAAR1, Fluo-8 calcium, beta-PEA response inhibition; inhibition, % at 3 µM; hit rate 46% among 2,400;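 active = inhibition above the run cutoff, the mean inhibition of all test compounds plus 3 SD, cut at about 49% in these data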;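 also: beta-PEA stimulus applied at its EC80; loss of beta-PEA calcium signal after compound pretreatment read as receptor desensitization; 0% = DMSO with beta-PEA at EC80 and 100% = DMSO alone without agonist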
# Ga16 antag count = inhibition of ATP-evoked calcium response in CHO-Ga16 cells, counter-screen for TAAR1 agonist project, cell-based, fluorescence | shares compounds with TAAR1 ag | CHO-Ga16 ATP-induced calcium, Fluo-8 fluorescence | inhibition, % at 3 µM | hit rate 39% among 2,400 | AID 651952, 2012;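 active = inhibition above the plate's mean compound inhibition plus 3 SD, computed per plate, cut at about 22% in these data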;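 also: 0% = EC80 ATP with DMSO and 100% = DMSO wells without ATP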
# * = called active by the depositor; . = no result given.
SMILES,OXTR agonist,OXTR potentiator,TAAR1 ag,TAAR1 antagonist,V1aR counter,TAAR1 ag confirm,Ga16 ag counter,TAAR1 desens,Ga16 antag count
O=[N+]([O-])c1ccc(S(=O)(=O)NN=Cc2ccc(Cl)c(Cl)c2)cc1,.,.,3,-2,.,.,.,.,.
CC1CCC2(CC1)NC(=O)N(NC(=O)c1cc3ccccc3o1)C2=O (centres undefined),1,2,10,-1,1,.,.,.,.
CC(C)(C)c1ccc(C(=O)NC(=S)NNC(=O)COc2ccccc2)cc1,12,-6,124*,67*,1,124*,101*,100*,81*
Cc1cc(F)ccc1-c1cc(C(=O)NCc2ccccc2)[nH]n1,.,.,2,0,.,.,.,.,.
O=C(CSc1nnc(CNC(=O)c2ccccc2)o1)Nc1nccs1,0,-3,2,1,0,.,.,.,.
CSc1nc(N)nc(SCC(=O)c2ccc(C)cc2)c1C#N,2,-19,52*,54*,3,15,10,3,8
O=C(Nc1nc2ccc(S(=O)(=O)N3CCCCC3)cc2s1)C1CCCO1 (centres undefined),-1,-12,5,1,0,.,.,.,.
COc1cc(/C=C2/C(=O)c3cccc([N+](=O)[O-])c3C2=O)c(Br)cc1O,0,-4,50*,26,-1,37,28*,42,46*
CCn1c2ccccc2c2cc(/C=N/NC(=O)c3ccc(O)cc3)ccc21,-2,8,47*,30,-1,47*,2,29,13
CCCCc1c(-c2ccccc2OC)ncn1Cc1cccc(F)c1,.,.,1,-14,.,.,.,.,.
CC(NCc1ccc(OCc2ccc(Cl)cc2)cc1)C(O)c1ccccc1 (centres undefined),19,-12,52*,26,7,39*,27*,49*,40*
O=C(N[C@H](C(=O)N1CCC[C@H]1C(=O)NCCc1ccccc1Cl)C1CCCCC1)c1cccs1,.,.,.,.,.,.,4,.,11
COc1ccc(-c2cc(=O)oc(-c3cccc(C)c3)n2)cc1,1,5,1,-41,-1,.,.,.,.
Cc1ccccc1-n1c(C)cc(/C=C(\C#N)C(=O)NCC2CCCO2)c1C (centres undefined),-2,-14,2,8,2,.,.,.,.
COc1ccc2cc(CN(CCc3ccccc3)Cc3nnnn3CC3CCCO3)c(=O)[nH]c2c1 (centres undefined),0,-4,92*,57*,1,78*,5,75*,17
CC(CCc1ccccc1)NC(=O)c1ccc(C(=O)NC(C)CCc2ccccc2)cc1 (centres undefined),1,-4,1,-1,1,.,.,.,.
COc1ccc(S(=O)(=O)N2CCN(C(=O)C3CC3)CC2)cc1,1,-9,-3,0,0,.,.,.,.
Cc1nn(-c2ccc(Cl)cc2)c(=O)c2ccccc12,-2,-7,2,2,-2,.,.,.,.
CC(C)NC(=O)C1CC=CCC1C(=O)O (centres undefined),-1,-4,0,13,1,.,.,.,.
O=C(Nc1ccon1)c1ccc(OC2CCCC2)cc1,-1,-4,6,5,3,.,.,.,.
Cc1cc(NS(=O)(=O)c2ccc(NC(=S)NC(=O)c3ccc(C(C)(C)C)cc3)cc2)no1,-2,-5,45*,-5,0,18,11,39,20
O=C(/C=C/c1ccccc1)N1CCC(c2ccccc2)C1 (centres undefined),-3,-8,-1,0,1,.,.,.,.
O=C1OC(N2CCN(C(=O)C3CCCO3)CC2)c2ccccc21 (centres undefined),1,-13,15,-11,2,.,.,.,.
COc1ccc(CNCCNC(=O)c2nonc2N)cc1OC,2,3,15,1,1,.,.,.,.
O=C(OCCOc1ccc(Cl)cc1)c1cc(S(=O)(=O)N2CCCCC2)ccc1N1CCOCC1,.,.,0,32,.,.,.,.,.
SMILES,OXTR agonist,OXTR potentiator,TAAR1 ag,TAAR1 antagonist,V1aR counter,TAAR1 ag confirm,Ga16 ag counter,TAAR1 desens,Ga16 antag count
O=C(Nc1ncc(S(=O)(=O)c2ccc([N+](=O)[O-])cc2)s1)c1cccc2ccccc12,32*,-20,128*,94*,27*,129*,88*,105*,79*
CC(=NCCc1ccccc1)C1=C(O)CCC1=O,0,0,105*,74*,1,98*,1,73*,8
Cc1ccc2nc(-c3ccccc3)cc(C(=O)N3CCc4ccccc4C3)c2c1,-2,-5,72*,17,-1,68*,2,25,20
Cn1c(CN2CCCCC2)nc2cc(NS(=O)(=O)c3ccc(Cl)cc3)ccc21,34*,-12,70*,9,32*,77*,41*,39,23*
CC1(c2ccc(OC(F)F)cc2)NC(=O)N(CC(=O)Nc2ccc(OC(F)F)cc2)C1=O (centres undefined),40*,-16,103*,83*,28*,97*,46*,82*,56*
CN1C(=O)/C(=C\c2ccc(N(C)C)cc2)OC1=S,.,.,100*,62*,.,87*,116*,58*,68*
COC(=O)c1ccc(COc2ccc(-c3nn[nH]n3)cc2)cc1,2,-6,51*,17,2,16,11,10,7
COc1cc(N/N=C/c2ccccc2O)ncn1,1,-4,49*,5,1,57*,9,53*,11
CC1CCN(CC(=O)c2cccs2)CC1,0,-14,2,-22,0,.,.,.,.
O=C(O)c1ccc2c3c(cccc13)C(=O)N(c1ccccc1)C2=O,1,1,-1,8,2,.,.,.,.

# Screening data from PubChem.
